The list is not random: actives were taken first. Their share in the collection is about 2.6%.
Cl transport mod – modulates chloride dependent transport by human KCC2; KCC2 cells, thallium flux FluoZin-2 fluorescence; B-score of Tl+ flux slope (higher = more flux/activation; lower = inhibition) at 10 µM; 2.2% of 190,000 active; AID 1456;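 active means thallium flux slope and its plate-corrected score both differing from the plate sample mean at a set confidence after two filtering rounds, in either direction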;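 further: slope of fluorescence scaled to starting intensity during 10 to 20 s after thallium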
Target sequence (Q9H2X9 whole entry, looked up): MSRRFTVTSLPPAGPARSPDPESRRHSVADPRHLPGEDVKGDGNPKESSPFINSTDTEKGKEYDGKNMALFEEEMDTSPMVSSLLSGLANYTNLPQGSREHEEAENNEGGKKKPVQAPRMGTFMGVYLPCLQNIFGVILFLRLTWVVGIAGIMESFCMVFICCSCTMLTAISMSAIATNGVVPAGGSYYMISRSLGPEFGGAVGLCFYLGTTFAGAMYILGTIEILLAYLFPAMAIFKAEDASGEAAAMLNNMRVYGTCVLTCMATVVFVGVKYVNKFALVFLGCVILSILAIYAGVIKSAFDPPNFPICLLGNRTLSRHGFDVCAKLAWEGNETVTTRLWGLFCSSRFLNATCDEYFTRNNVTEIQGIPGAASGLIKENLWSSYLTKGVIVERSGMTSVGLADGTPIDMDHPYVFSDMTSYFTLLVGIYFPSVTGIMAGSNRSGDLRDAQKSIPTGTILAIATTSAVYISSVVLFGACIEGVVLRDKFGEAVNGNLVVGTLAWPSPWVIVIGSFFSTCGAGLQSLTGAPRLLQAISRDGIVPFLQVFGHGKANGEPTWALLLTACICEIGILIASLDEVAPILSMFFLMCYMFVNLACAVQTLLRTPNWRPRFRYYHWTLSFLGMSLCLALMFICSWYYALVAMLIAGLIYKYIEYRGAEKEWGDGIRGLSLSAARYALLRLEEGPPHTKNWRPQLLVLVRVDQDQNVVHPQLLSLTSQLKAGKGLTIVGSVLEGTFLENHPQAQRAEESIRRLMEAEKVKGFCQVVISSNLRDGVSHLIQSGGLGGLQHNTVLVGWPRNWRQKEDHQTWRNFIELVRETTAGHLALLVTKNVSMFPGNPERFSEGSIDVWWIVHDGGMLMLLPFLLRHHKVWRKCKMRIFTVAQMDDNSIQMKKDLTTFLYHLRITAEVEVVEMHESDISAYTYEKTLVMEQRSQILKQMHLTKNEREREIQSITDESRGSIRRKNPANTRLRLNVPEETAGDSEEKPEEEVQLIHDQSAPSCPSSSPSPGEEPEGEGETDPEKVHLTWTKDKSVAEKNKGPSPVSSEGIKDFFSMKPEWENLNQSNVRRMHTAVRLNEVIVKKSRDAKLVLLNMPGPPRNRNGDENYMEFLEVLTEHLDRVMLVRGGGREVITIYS
Rad51 HR inh – blocks human Rad51 in homologous recombination; 0.085% of 200,000 active; inhibition, % at 10 µM; hRad51 DNA strand exchange, fluorescence dequenching; AID 1385;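 active means inhibition above 40% at the single screening dose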;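 further: 0% = DMSO control wells and 100% = blanks with heterologous ssDNA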
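Read-out basis: percent inhibition relative to plate controls and blanks / Assay system: human Rad51 nucleoprotein filaments preassembled on unlabelled ssDNA / Timing: filaments 15 min 37 °C, then compound 30 min / Control set: per-plate controls and blanks / Technique: fluorescence dequenching at 485/520 nm / Compound: 10 µM final, single point / Also added: Fluorescein- and BHQ1-tagged 47-mer duplex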
CHT PAM – allosteric activators of human choline transporter CHT; AID 488977; 0.49% of 310,000 active; B-score at 10 µM; CHT-expressing cells, membrane potential dye, choline EC20; stronger effect = higher value; LV-AA mutant CHT in HEK293 cells;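 active means initial fluorescence not abnormally high and integrated response B-score, plate-corrected, over 3 SD above library mean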
CHT inh – inhibitors of human choline transporter CHT; CHT-expressing cells, membrane potential dye, choline response; stronger effect = lower value; Q9GZV3; B-score at 10 µM; 0.86% of 310,000 active;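 active means B-score over 3 SD under the library average, and starting fluorescence ratio not unusually high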;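 further: choline stimulus applied at its EC90 after an EC20 pre-addition; B-score computed on integrated fluorescence ratio after choline addition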
KCC2 sec1 – confirmation of human KCC2 transport modulators. shares compounds with Cl transport mod. 15% of 3,700 active. HEK293-KCC2, thallium flux, FluoZin2 fluorescence; stronger effect = higher value. normalised thallium flux (F/F0 slope) at 10 µM;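 active means thallium flux slope above the same plate's solvent-only control mean plus 3 SD; inconclusive means the two replicate wells disagree; inactive means no significant difference from solvent-only control wells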
KCC2 bumet counter – bumetanide-insensitive thallium flux in KCC2 cells with ouabain, counter-screen | shares compounds with Cl transport mod | HEK293-KCC2 + bumetanide/ouabain, thallium flux FluoZin2; stronger effect = higher value | normalized thallium flux at 10 µM | 49% of 3,700 active | AID 1714;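 active means thallium entry rate above the same plate's blocked-transporter control wells by more than 3 SD; inconclusive means the two repeat wells disagree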;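 further: raw slope of fluorescence over initial fluorescence between 10 and 20 s after thallium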
KCC2 secondary2 – confirmation of human KCC2 transport modulators; normalized thallium flux at 10 µM; shares compounds with Cl transport mod; 23% of 3,700 active; HEK293-KCC2, thallium flux FluoZin2 fluorescence; actives lie on both sides; F/F0 rise rate, 10–20 s post-thallium;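 active means thallium flux slope more than 3 SD above or below the plate's solvent-only control mean, mostly below; inconclusive means the two repeat wells disagreed; inactive means no significant shift from solvent-only controls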;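 further: raw slope with 0.1% DMSO as baseline and bumetanide as block control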
HEK counter1 – counter-screen for KCC2 modulators: effect in parental HEK293 cells; shares compounds with Cl transport mod; thallium flux rate (normalised fluorescence) at 10 µM; 46% of 3,700 active; thallium flux FluoZin2, ouabain; baseline-ratio fluorescence slope, 10–20 s after thallium;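 active means thallium flux rate significantly above the same plate's solvent-only control wells, beyond their mean plus 3 SD; inconclusive means the two replicate wells gave conflicting results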
KCC2 ouabain – modulates human KCC2 on retest with ouabain | 48% of 3,700 active | raw Tl+ flux slope (below DMSO = inhibition, above = activation) at 10 µM | HEK293-KCC2, thallium flux FluoZin2 fluorescence; bidirectional: low = inhibitor, high = activator | shares compounds with Cl transport mod | AID 1717;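 active means thallium flux slope beyond 3 SD from same-plate DMSO control mean in most replicates, usually higher, sometimes lower; inconclusive means repeat tests gave conflicting results; inactive means no significant difference from controls in most replicates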;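 further: slope of initial-normalized fluorescence between seconds 10 and 20 after thallium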
HEK293 Tl flux2 – parental HEK flux effect, counter-screen 2; shares compounds with Cl transport mod; HEK293 parental, thallium flux FluoZin-2 fluorescence slope; thallium flux slope at 10 µM; 33% of 3,700 active; AID 1718;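 active means thallium flux slope above the same plate's solvent-control mean plus 3 SD in both duplicate wells; inconclusive means duplicate wells that disagreed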;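 further: run without ouabain in cells lacking the KCC2 cotransporter; slope of fluorescence scaled to its starting value between 10 and 20 s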
An asterisk follows results filed as active; i = inactive; u = inconclusive; x = no result given.

SMILES	Cl transport mod	Rad51 HR inh	CHT PAM	CHT inh	KCC2 sec1	KCC2 bumet counter	KCC2 secondary2	HEK counter1	KCC2 ouabain	HEK293 Tl flux2
O=C(O)CC/C(=C\c1ccc(Cl)c([N+](=O)[O-])c1)c1nc2ccccc2s1	-7.1*	2	i	i	0.0072	0.0072	u	0.0058*	u	0.009
Cc1oc(C(C)(C)C)cc1C(=O)Nc1ccc(N2CCOCC2)cc1	-0.61	4	i	i	x	x	x	x	x	x
O=C(NCCc1ccccc1)C(=O)NCC1OCCN1S(=O)(=O)c1ccc(Br)cc1 (stereo not drawn)	x	x	i	i	x	x	x	x	x	x
Fc1ccc(COc2ccc3ccccc3c2CNc2nn[nH]n2)cc1	-4.6*	x	i	i	0.0061	0.0046	0.021*	u	0.0092*	u
CCN(CC)CCSc1nc2ccccc2n1Cc1ccccc1	x	x	i	i	x	x	x	x	x	x
COc1ccccc1OCc1ccc(C(=O)NC(C)(C)C)o1	-0.41	-1	i	i	x	x	x	x	x	x
CC(OC(=O)c1ccc(Cl)c(S(=O)(=O)N2CCCC2)c1)C(=O)NC1CCCCC1C (stereo not drawn)	x	x	i	i	x	x	x	x	x	x
Cc1ccc(OCC(O)CNC2CCCC2)c(C)c1 (stereo not drawn)	x	x	i	i	x	x	x	x	x	x
Cc1sc(NC(=S)NC(=O)c2ccccc2)c(C#N)c1C	0.067	-7	i	i	x	x	x	x	x	x
CC1CC(C)CN(C(=O)CCCn2c(=S)[nH]c3ccccc3c2=O)C1 (stereo not drawn)	5.4*	-3	i	i	0.0054	0.029*	0.035	0.011*	u	u
O=C(c1ccc(NC(=S)Nc2ccc(F)cc2F)cc1)N1CCOCC1	x	x	i	i	x	x	x	x	x	x
O=S(=O)(NCc1csc(-c2ccccc2)n1)c1ccc(Cl)s1	-5.7*	x	i	i	0.0051	0.014*	0.022*	0.0068	0.016*	u
O=C1CC(c2ccsc2)Sc2ccccc2N1 (stereo not drawn)	0.48	-4	i	i	x	x	x	x	x	x
O=C(Cc1ccccc1[N+](=O)[O-])NCc1ccccc1Cl	-0.49	5	i	i	x	x	x	x	x	x
CCOC(=O)NC(=S)Nc1ccc(C(C)(C)C)cc1Br	49*	12	i	i	0.0075	0.046*	0.042*	0.046*	0.052*	0.022*
O=C(CSc1ncccc1-c1nc2ccccc2[nH]1)N1CCN(c2ccccc2F)CC1	-4*	1	i	i	0.006	0.005	0.025*	0.0072	u	0.0099
Fc1cccc(Cl)c1CSc1nnc(CNc2ccccc2)o1	-3.5*	5	i	i	0.015	0.0029	0.026	0.0058*	0.014*	u
COc1ccc(C(=O)/C=C/c2ccccc2)c(O)c1	1.1	-4	i	i	x	x	x	x	x	x
C=CCNC(=S)Nc1nc2c(cc1C(=O)OCC)COC(C)(C)C2	8.5*	x	i	i	0.0066	0.022*	0.035	0.02*	0.029*	0.021*
Cc1ccc(N2C(=O)C(Cc3ccc(O)cc3)NC2=S)cc1C (stereo not drawn)	-3.9*	3	i	i	0.0088	0.0047	0.032	0.0074	0.023	0.01
S=c1[nH]nc(-c2ccc(Cl)cc2)n1/N=C/c1cccs1	23*	x	i	i	0.0081	0.025*	0.042*	0.03*	0.042*	0.024*
C/C(=N\NC(=S)Nc1ccccc1)C1Cc2ccccc2C(=O)O1 (stereo not drawn)	6.6*	16	i	i	0.007	0.01*	0.033	0.011*	0.022	0.013*
CCOC(=O)c1cc(C#N)c(=S)[nH]c1C	3.1	0	i	i	x	x	x	x	x	x
c1ccc2c(-c3cc(C4CCNCC4)[nH]n3)cccc2c1	0.046	10	i	i	x	x	x	x	x	x
COC(=O)c1sc(-c2ccc(Cl)cc2)cc1NC(=O)/C=C/C(=O)O	-4.1*	10	i	i	0.0095	0.008*	0.03	0.0075	0.014*	0.012
SMILES	Cl transport mod	Rad51 HR inh	CHT PAM	CHT inh	KCC2 sec1	KCC2 bumet counter	KCC2 secondary2	HEK counter1	KCC2 ouabain	HEK293 Tl flux2
Cc1cc(C)c(NC(=S)NC(=O)c2c(Cl)c(C)nn2C)c([N+](=O)[O-])c1	42*	-31	i	i	0.019*	0.16*	u	0.047*	0.061*	0.016*
CN1C(=O)C(N=Nc2ccccc2C(=O)O)N(C)C1=S (stereo not drawn)	-4.7*	-112	i	i	0.0073	0.0017*	u	0.0054*	0.015*	0.0095
CCCN1C(=O)/C(=C/c2ccc3c(c2)OCO3)NC1=S	45*	-6	x	x	0.026*	0.071*	0.035	0.092*	0.06*	0.022*
O=C(Nc1nc2ccc(F)cc2s1)c1ccccn1	60*	-5	i	i	0.0061	0.096*	0.061*	0.056*	0.076*	0.052*
COc1ccc2nc(NC(=S)NC(=O)c3ccco3)sc2c1	80*	-9	i	i	0.03*	0.14*	0.03*	0.075*	0.097*	0.039*
C(=C\c1ccccc1)/CN1CCN(c2ncnc3c2oc2ccccc23)CC1	x	-10	i	i	x	x	x	x	x	x
O=C1COc2ccc(C(=O)CSc3nc4ccccc4c(=O)n3-c3ccc(Cl)c(Cl)c3)cc2N1	2.5*	0	i	i	u	0.019*	0.033	0.01*	0.023	u
Cc1ccc(C(=O)N2CCOCC2)cc1[N+](=O)[O-]	0.25	5	i	i	x	x	x	x	x	x
CCOC(=O)C(C)c1ccc2cc(OC)ccc2c1 (stereo not drawn)	0.0046	2	i	i	x	x	x	x	x	x
Fc1ccc(Nc2nc(Oc3ccccc3F)nc(N3CCCC3)n2)cc1	x	-7	i	i	0.0073	0.0064	0.029	0.007	0.02	0.0097
Cc1occc1-c1nnc(SCC(=O)c2ccc(F)cc2)n1Cc1ccco1	-3*	-2	i	i	0.0058	u	0.023*	0.0055*	0.011*	0.0093

Assay outcomes as filed in PubChem.
